Data as given in ChEMBL document CHEMBL1949667, “Development of small-molecule probes that selectively kill cells induced to express mutant RAS” (Bioorg Med Chem Lett, 2012).
Values after ≈ are worked out from the molar mass of the structure shown. Active and inactive are the calls of the source. The calls are words filed in the database; no cut-off is given here.

Tests used:
[1] = Selectivity ratio of IC50 for human BJeH-LT cells to IC50 for human BJeLR cells; assay type: ADME, cell-based; conditions: BJeH-LT cells versus BJeLR cells, read-out: Ratio IC50
[2] = Cytotoxicity against human BJeLR cells expressing HRAS G12V mutant after 48 hrs by alamar blue assay; assay type: functional, cell-based
In short: (§1)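 BJ fibroblast lines: BJeLR (hTERT, SV40 large and small T, HRASV12) and DRD (hTERT, SV40 small T, dominant-negative p53, cyclin D1, mutant CDK4, HRASV12), grown in DMEM/M199/heat-inactivated FBS for ≤20 passages. Compounds were taken from DMSO into medium as 2-fold serial dilutions. 1000 cells/well were exposed for 48 h at 37°C, 5% CO2. Alamar Blue was added for 16 h, then fluorescence read at excitation 544, emission 590.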

[3] = Cytotoxicity against human BJeH-LT cells after 48 hrs by alamar blue assay; assay type: cell-based
In short: (§2)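 Cells grown in DMEM/M199 with heat-inactivated FBS at 37°C, 5% CO2, ≤20 passages. Compounds in DMSO diluted into medium, then 2-fold serial dilutions in medium; 1000 cells/well treated for 48 h. Viability read by adding Alamar Blue (50% in growth medium), incubating 16 h, then fluorescence at 544 excitation/590 emission; concentration-response curves generated.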

BJeLR = test: Cytotoxicity against human BJeLR cells up to 20 ug/ml after 48 hrs by alamar blue assay; assay type: functional, cell-based; in short: as §2
BJeH-LT = test: Cytotoxicity against human BJeH-LT cells up to 20 ug/ml after 48 hrs by alamar blue assay; assay type: functional, cell-based; in short: as §2
MEF = test: Cytotoxicity against MEF expressing K-rasG12D after 48 hrs by CellTiter-Glo assay; assay type: functional, cell-based; conditions: Mus musculus
BJ = test: Cytotoxicity against human BJ cells expressing HRAS G12V mutant with alternative oncogenic constructs after 48 hrs by alamar blue assay; assay type: functional, cell-based; in short: as §1
[4] = (§3) Selectivity ratio of IC50 for human BJeH cells to IC50 for human BJeLR cells; assay type: ADME, cell-based; conditions: BJeH cells versus BJeLR cells, read-out: Ratio IC50
[5] = Cytotoxicity against human BJeH cells after 48 hrs by alamar blue assay; assay type: cell-based
[6] = as §3; assay type: ADME, cell-based; conditions: BJeH cells versus BJeLR cells, read-out: Ratio IC50; remark: listed apart in the source
[7] = Aqueous solubility of the compound; assay type: physicochemical
[8] = Drug degradation in PBS assessed as racemisation after 48 hrs by HPLC/MS analysis; assay type: physicochemical; conditions: buffer
[9] = Drug degradation in PBS/DMSO assessed as GSH-adduct formation after 1 hr in the presence of GSH and triethylamine; assay type: physicochemical; conditions: buffer

COc1ccc(N(C(=O)CCl)C(C(=O)NCCc2ccccc2)c2nc(C)cs2)cc1Cl (racemic)
selectivity ratio [1]: 2.4 | IC50 [2]: 8260 nM | IC50 [3]: 19800 nM

Cc1onc(C(=O)N2CCOCC2)c1[N+](=O)[O-]
inhibition (BJeLR): inactive | inhibition (BJeH-LT): inactive

Cc1onc(C(=O)N2CCN(Cc3ccccc3)CC2)c1[N+](=O)[O-]
inhibition (BJeLR): inactive | inhibition (BJeH-LT): inactive

COc1ccc(N(CC(=O)NCCc2ccccc2)C(=O)CCl)cc1Cl
selectivity ratio [1]: 2.3 | IC50 [2]: 231 nM | IC50 [3]: 531 nM

Cn1ncc([N+](=O)[O-])c1C(=O)N1CCN(C(c2ccccc2)c2ccccc2)CC1
inhibition (BJeLR): inactive | inhibition (BJeH-LT): inactive

COc1ccc(N(C(=O)CCl)C(C)(C)C(=O)NCCc2ccccc2)cc1Cl
selectivity ratio [1]: 2.2 | IC50 [2]: 58 nM | IC50 [3]: 127 nM

COc1ccc(N(C(=O)CCl)C(C(=O)NCCc2ccccc2)c2ccc(Cl)s2)cc1Cl (racemic)
selectivity ratio [1]: 2.2 | IC50 [2]: 61 nM | IC50 [3]: 133 nM

C[C@H](CN1CCCC1)C(=O)c1ccc(C(F)(F)F)cc1 [LANPERISONE]
IC50 (MEF): 4000 nM

Cn1cc([N+](=O)[O-])c(C(=O)N2CCN(C(c3ccccc3)c3ccccc3)CC2)n1
inhibition (BJeLR): inactive | inhibition (BJeH-LT): inactive

CCC(=O)N1CCN(C(=O)c2noc(C)c2[N+](=O)[O-])CC1
inhibition (BJeLR): inactive | inhibition (BJeH-LT): inactive

COc1ccc(N(C(=O)CCl)C(C(=O)NCCc2ccccc2)C(C)C)cc1Cl (racemic)
selectivity ratio [1]: 1.5 | IC50 [2]: 895 nM | IC50 [3]: 1300 nM

COc1ccccc1N1CCN(C(=O)c2noc(C)c2[N+](=O)[O-])CC1
inhibition (BJeLR): inactive | inhibition (BJeH-LT): inactive

Cc1onc(C(=O)N2CCN(C(c3ccc(Cl)cc3)c3ccc(Cl)cc3)CC2)c1[N+](=O)[O-]
IC50 (BJ): 107 nM | selectivity ratio [1]: 3.9 | IC50 [2]: 71 nM | selectivity ratio [4]: 4 | IC50 [3]: 272 nM | IC50 [5]: 628 nM | selectivity ratio [6]: 4

COc1ccc(N(C(=O)CCl)C(C(=O)NCCc2ccccc2)c2cccs2)cc1 (racemic)
selectivity ratio [1]: 7.8 | IC50 [2]: 220 nM | IC50 [3]: 1700 nM

Cc1onc(C(=O)N2CCN(C(c3ccccc3)c3ccc(Cl)cc3)CC2)c1[N+](=O)[O-] (racemic)
selectivity ratio [1]: 4 | IC50 [2]: 129 nM | IC50 [3]: 510 nM

Cc1onc(C(=O)NCc2ccc(F)cc2)c1[N+](=O)[O-]
inhibition (BJeLR): inactive | inhibition (BJeH-LT): inactive

COc1ccc(N(C(=O)CCl)C(C(=O)NCS(=O)(=O)c2ccc(C)cc2)c2cccs2)cc1Cl (racemic)
solubility ([7]; aqueous, read-out: solubility): < 1 µM | IC50 [2]: 89 nM | IC50 [3]: 208 nM

COC(=O)c1ccc(C2c3[nH]c4ccccc4c3C[C@@H](C(=O)OC)N2C(=O)CCl)cc1 (stereo partly specified)
selectivity ratio [1]: 8 | IC50 [2]: 100 nM

O=C(c1cc([N+](=O)[O-])ccn1)N1CCN(C(c2ccccc2)c2ccccc2)CC1
selectivity ratio [1]: 1.33 | IC50 [2]: 37300 nM | IC50 [3]: 49700 nM

Cc1onc(C(=O)N2CCN(C(c3ccncc3)c3ccncc3)CC2)c1[N+](=O)[O-]
solubility ([7]; buffer): > 500 µM | inhibition (BJeLR): inactive | inhibition (BJeH-LT): inactive

Cc1ccc(C(=O)N2CCN(C(c3ccccc3)c3ccccc3)CC2)c([N+](=O)[O-])c1
inhibition (BJeLR): inactive | inhibition (BJeH-LT): inactive

COc1cccc(N(C(=O)CCl)C(C(=O)NCCc2ccccc2)c2cccs2)c1 (racemic)
selectivity ratio [1]: 14 | IC50 [2]: 170 nM | IC50 [3]: 2400 nM

COc1ccc(C(c2ccc(OC)cc2)N2CCN(C(=O)c3noc(C)c3[N+](=O)[O-])CC2)cc1
selectivity ratio [1]: 3.4 | IC50 [2]: 1570 nM | IC50 [3]: 5320 nM

Cc1onc(C(=O)N2CCN(C(c3ccccn3)c3ccccn3)CC2)c1[N+](=O)[O-]
solubility ([7]; buffer): > 500 µM | inhibition (BJeLR): inactive | inhibition (BJeH-LT): inactive

Cc1onc(C(=O)N2CCN(C(c3ccccc3)c3ccccc3)CC2)c1[N+](=O)[O-]
selectivity ratio [1]: 4.8 | IC50 [2]: 1030 nM | IC50 [3]: 4970 nM

Cc1onc(C(=O)N2CCCN(C(c3ccccc3)c3ccccc3)CC2)c1[N+](=O)[O-]
selectivity ratio [1]: 3.6 | IC50 [2]: 773 nM | IC50 [3]: 2790 nM

COc1ccc(N(C(=O)CCl)C(C(=O)NC2CCCCC2)c2cccs2)cc1Cl (racemic)
selectivity ratio [1]: 2.4 | IC50 [2]: 113 nM | IC50 [3]: 270 nM

O=C(c1n[nH]cc1[N+](=O)[O-])N1CCN(C(c2ccccc2)c2ccccc2)CC1
inhibition (BJeLR): inactive | inhibition (BJeH-LT): inactive

COc1ccc(N(C(=O)CCl)C(C(=O)NCCc2ccccc2)C2CCCCC2)cc1Cl (racemic)
selectivity ratio [1]: 2.3 | IC50 [2]: 505 nM | IC50 [3]: 1180 nM

O=C(c1ccc([N+](=O)[O-])o1)N1CCN(C(c2ccccc2)c2ccccc2)CC1
inhibition (BJeLR): inactive | IC50 [3]: 18900 nM

COc1ccc(N(C(=O)CCl)C(C(=O)NCc2ccccc2)c2cccs2)cc1Cl (racemic)
selectivity ratio [1]: 2.4 | IC50 [2]: 75 nM | IC50 [3]: 179 nM

COc1ccc(N(C(=O)CCl)C(C(=O)NCCc2ccccc2)c2cccs2)cc1Cl (racemic)
solubility ([7]; aqueous, read-out: solubility): 16 µM (≈ 7.64 µg/mL) | IC50 (BJ): 34 nM | IC50 [2]: 25 nM | IC50 [3]: 578 nM | IC50 [5]: 2400 nM | Drug degradation [8]: Not Active | Drug degradation [9]: Active

Cc1onc(C(=O)NCCNC(c2ccccc2)c2ccccc2)c1[N+](=O)[O-]
IC50 [2]: 21600 nM | inhibition (BJeH-LT): inactive

O=C(NCCc1ccccc1)C(c1cccs1)N(C(=O)CCl)c1cccc(Cl)c1 (racemic)
selectivity ratio [1]: 2.1 | IC50 [2]: 156 nM | IC50 [3]: 331 nM

Cc1onc(C(=O)N2CCN(C(c3ccc(F)cc3)c3ccc(F)cc3)CC2)c1[N+](=O)[O-]
selectivity ratio [1]: 4.1 | IC50 [2]: 183 nM | IC50 [3]: 757 nM

COc1ccc(N(C(=O)CCl)C(C(=O)NCn2nnc3ccccc32)c2cccs2)cc1Cl (racemic)
IC50 [2]: 102 nM | IC50 [3]: 242 nM
